Screens from PubChem BioAssay.
This is a sample that favours compounds with a hit; in the whole collection about 3.8% have one here.
SIRT5 block = sirtuin-5 (human) deacylase inhibition. Q9NXA8. Purified SirT5, succinyl-peptide AMC, trypsin-coupled fluorescence. inhibition, % at 15 µM. 330,000 compounds, 1.1% hits; in the data active = inhibition above about 15%; inconclusive = no clear call, values can overlap the other calls
Target sequence (Q9NXA8 whole entry, looked up): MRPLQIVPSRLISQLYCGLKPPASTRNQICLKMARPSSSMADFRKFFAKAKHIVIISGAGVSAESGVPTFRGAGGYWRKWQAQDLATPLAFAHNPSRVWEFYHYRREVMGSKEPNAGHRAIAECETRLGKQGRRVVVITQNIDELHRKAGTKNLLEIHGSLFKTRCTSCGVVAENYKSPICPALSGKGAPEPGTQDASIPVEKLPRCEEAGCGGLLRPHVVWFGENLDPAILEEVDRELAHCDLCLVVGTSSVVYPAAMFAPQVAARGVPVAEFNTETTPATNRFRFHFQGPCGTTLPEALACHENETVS
DENV2 CPE rescue = protects cells from dengue virus 2 cytopathic effect. 350,000 compounds, 1.7% hits. DENV2-infected cells, cytopathic effect rescue, plate reader. CPE inhibition, % at 9.99 µM; in the data active = CPE inhibition above about 20%, passing the limit was not always enough; inconclusive = no clear call, values can overlap the other calls; tested in BHK-21 cells
Xi reactivation = activators of X-chromosome reactivation in mouse fibroblasts | XiGFP mouse fibroblasts, % GFP-positive cells imaging, 3 d; cells co-treated with 5-aza-dC sensitizer; scaled so ellipticine positive control = 100% | activation, % at 7.58 µM | 360,000 compounds, 0.055% hits | AID 743238;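 active = mean normalized replicate activation at least 10% and every replicate at or above 10%; inconclusive = only one of the two criteria met; inactive = mean below 10% and not all replicates reach 10%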
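System: XiGFP fibroblasts, SV40-immortalized. Medium: DMEM plus 5-aza-dC sensitizer. Doses: single point. Timing: 3 d treatment, 15 min room-temperature fixation. Control set: ellipticine 6 µM.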
FGF22 binding = shifts melting point of recombinant human FGF22. activity (Tm shift, normalised), % at 9.99 µM. AID 651658. recombinant FGF22 thermal shift, SYPRO orange fluorescence; percent of sucrose octasulfate shift, DMSO zero. Q9HCT0. 340,000 compounds, 1.5% hits;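 active = mean Tm shift, scaled 0 neutral to 100 positive control, at about 1.3% or above, every replicate too, limit read from the data; inconclusive = no clear call, values can overlap the other calls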
Target sequence (Q9HCT0 whole entry, looked up): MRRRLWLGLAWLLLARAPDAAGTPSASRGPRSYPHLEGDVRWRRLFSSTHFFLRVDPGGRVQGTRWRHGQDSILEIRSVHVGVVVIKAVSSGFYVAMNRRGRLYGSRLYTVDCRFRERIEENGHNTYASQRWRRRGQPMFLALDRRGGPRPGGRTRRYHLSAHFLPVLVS
FN deposit inh = fibronectin deposition inhibition | AID 743247 | 350,000 compounds, 0.086% hits | AH1F fibroblasts, Alexa488-fibronectin deposition fluorescence, overnight | inhibition, % at 12.6 µM;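 active = mean inhibition across replicates of 30% or more, regardless of how many single replicates reach that level; inconclusive = mean under 30% yet at least half of replicates reach 30%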
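Assay system: AH1F fibroblasts / Quantity: 10000 cells per well / Medium: DMEM plus 2% serum, read in PBS / Reagent: labelled fibronectin 24 nM / Dosing: single dose, pinned / Times: 1 h cell attachment, overnight exposure to compound and label / Signal: fluorescence, ex 485 nm, em 525 nm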
ARNT TACC3 PPI = disrupts binding between human ARNT and TACC3; AlphaScreen His-ARNT PAS-B/GST-TACC3 binding, luminescence; TACC3 fragment carries E629A point mutation; 390,000 compounds, 0.66% hits; inhibition, % at 9.99 µM;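 active = mean inhibition of replicates at least 50% and at least half of replicates each reaching 50%; inconclusive = half or more replicates reach 50% but mean below 50%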
Numbers stand for hits.

For CN1C(=O)c2cc(NC(=O)c3ccc(C(F)(F)F)cc3)ccc2OC[C@@H]2O[C@@H](CC(=O)O)CC[C@@H]21 the results were SIRT5 block inactive, DENV2 CPE rescue inconclusive, Xi reactivation inactive, FGF22 binding inactive, FN deposit inh inactive and ARNT TACC3 PPI inactive.
`N#Cc1cccn1-c1nccs1` gave SIRT5 block inactive, DENV2 CPE rescue inactive, Xi reactivation inactive, FGF22 binding 43 and ARNT TACC3 PPI inactive.
`CCN1C(=O)[C@H]2[C@H]3CN=C(SCc4ccc(Cl)cc4)N3[C@@](Cc3ccccc3)(C(=O)OC)[C@H]2C1=O` gave SIRT5 block inactive, DENV2 CPE rescue inactive, Xi reactivation inactive, FGF22 binding inactive, FN deposit inh inactive and ARNT TACC3 PPI inactive.
For COc1ccc2c3c([nH]c2c1)[C@H](CO)N(C(=O)c1ccc(F)cc1)CC31CN(Cc2cccnc2)C1 the results were SIRT5 block inactive, DENV2 CPE rescue 45, Xi reactivation inactive and FGF22 binding inactive.
`C[C@@H]1CN([C@@H](C)CO)C(=O)c2cccc(NC(=O)Nc3ccccc3)c2O[C@H]1CN(C)CC1CC1` gave SIRT5 block inactive, DENV2 CPE rescue inactive, Xi reactivation inactive, FGF22 binding inactive, FN deposit inh inactive and ARNT TACC3 PPI inactive.
`O=S(=O)(Nc1cccc(S(=O)(=O)N2CCOCC2)c1)c1ccc(Cl)s1` gave SIRT5 block inactive, DENV2 CPE rescue inactive, Xi reactivation inactive, FGF22 binding 43.1, FN deposit inh inactive and ARNT TACC3 PPI inactive.
For COc1ccc(CN(C)C[C@H]2OCCCC[C@H](C)Oc3ccc(NS(=O)(=O)c4cn(C)cn4)cc3C(=O)N([C@@H](C)CO)C[C@@H]2C)cc1 the results were SIRT5 block inactive, DENV2 CPE rescue inactive, Xi reactivation inactive, FGF22 binding inactive and ARNT TACC3 PPI inactive.
C[C@H](CO)N1C[C@H](C)[C@@H](CN(C)C(=O)c2cccc(F)c2)Oc2ncc(-c3ccccc3)cc2C1=O was read as Xi reactivation inactive and FN deposit inh inactive.
Screening c1ccc(-c2csc(N3CCSCC3)n2)cc1 returned SIRT5 block inactive, DENV2 CPE rescue inactive, Xi reactivation inactive, FGF22 binding inactive, FN deposit inh inactive and ARNT TACC3 PPI inactive.
Screening S=c1[nH]nc(SCc2ccccc2)c2[nH]cnc12 returned DENV2 CPE rescue inactive, Xi reactivation inactive, FGF22 binding inactive, FN deposit inh inactive and ARNT TACC3 PPI inactive.
CCSc1nnc(NC(=O)CSc2sc3c(O)cc(=O)[nH]c3c2C#N)s1 was read as SIRT5 block 31.6, DENV2 CPE rescue inactive, Xi reactivation inactive, FN deposit inh inactive and ARNT TACC3 PPI inactive.
Screening COC1(OC)N=C(N)C2(C#N)C(c3cccc(Oc4ccccc4)c3)C12C#N (configuration not stated) returned ARNT TACC3 PPI inactive.
Fc1ccc(/C=N/Nc2ccccn2)cc1 was read as SIRT5 block inactive, DENV2 CPE rescue inactive, Xi reactivation inactive, FGF22 binding 44 and FN deposit inh inactive.
COc1ccc(C#Cc2ccc([C@H]3[C@H](CO)N4C(=O)CN(C(=O)c5cccnc5)C[C@@H]34)cc2)cc1 was read as SIRT5 block 37, DENV2 CPE rescue inactive and Xi reactivation inactive.
`S=c1c2c(nc3nc[nH]n13)CCC2` gave SIRT5 block inactive, DENV2 CPE rescue inactive, Xi reactivation inactive, FGF22 binding inactive, FN deposit inh inactive and ARNT TACC3 PPI 35.
`O=C(Nc1ccccc1)c1cn2ccccc2n1` gave SIRT5 block inactive, DENV2 CPE rescue inactive, Xi reactivation inactive, FGF22 binding inactive, FN deposit inh inactive and ARNT TACC3 PPI inactive.
For C[C@H](CO)N1C[C@H](C)[C@H](CN(C)C)Oc2cc(C#Cc3ccccc3)ccc2S1(=O)=O the results were SIRT5 block inactive, DENV2 CPE rescue inactive, Xi reactivation inactive, FGF22 binding inactive and ARNT TACC3 PPI inactive.
C[C@@H]1CN([C@H](C)CO)C(=O)c2cc(NC(=O)Nc3ccc(F)cc3)ccc2O[C@@H](C)CCCCO[C@@H]1CN(C)S(=O)(=O)c1ccc(Cl)cc1 was read as SIRT5 block inactive, DENV2 CPE rescue inactive, Xi reactivation inactive, FGF22 binding inactive, FN deposit inh inactive and ARNT TACC3 PPI inactive.
C[C@@H]1CN([C@H](C)CO)C(=O)c2cc(NC(=O)C3CCCCC3)ccc2O[C@@H](C)CCCCO[C@@H]1CN(C)CC1CCCCC1 was read as SIRT5 block inactive, DENV2 CPE rescue inactive, Xi reactivation inactive, FGF22 binding inactive and ARNT TACC3 PPI inactive.
For CCC(=O)Nc1cc(C(=O)O)ccc1Sc1ccc(Cl)cc1 the results were SIRT5 block inactive, DENV2 CPE rescue inactive, Xi reactivation inactive, FGF22 binding 44, FN deposit inh inactive and ARNT TACC3 PPI inactive.
Screening Cc1cc([N+](=O)[O-])ccc1NC(=O)C[n+]1ccc(N(C)C)cc1 returned SIRT5 block inactive, DENV2 CPE rescue inactive, Xi reactivation inactive, FGF22 binding 43.3, FN deposit inh inactive and ARNT TACC3 PPI inactive.
For C[C@@H]1CN([C@@H](C)CO)C(=O)c2cc(NC(=O)Nc3ccc4c(c3)OCO4)ccc2O[C@H]1CN(C)CC1CCCCC1 the results were Xi reactivation inactive.
COc1ccccc1-c1ccc([C@H]2[C@@H](CO)N(C(=O)C3CCCC3)[C@H]2C#N)cc1 was read as SIRT5 block inactive, DENV2 CPE rescue 36, Xi reactivation inactive and FN deposit inh inactive.
`CC[C@@H]1C/C=C\C[C@H](c2ccc(OC)cc2OC)NC(=O)[C@H](C)CC(=O)N1` gave Xi reactivation inactive and FN deposit inh inactive.
`C[C@@H]1CCCCO[C@@H](CN(C)S(=O)(=O)c2cn(C)cn2)[C@@H](C)CN([C@H](C)CO)C(=O)c2cc(NS(=O)(=O)c3ccc(Cl)cc3)ccc2O1` gave SIRT5 block inactive, DENV2 CPE rescue 37, Xi reactivation inactive, FGF22 binding inactive, FN deposit inh inactive and ARNT TACC3 PPI inactive.
Cc1cccc(-c2ccc([C@@H]3[C@@H](CO)N4C(=O)CN(C(=O)c5cccnc5)C[C@H]34)cc2)c1 was read as SIRT5 block inactive, DENV2 CPE rescue 21 and Xi reactivation inactive.
FC(F)Sc1ccc(NC(=S)NCc2ccccc2)cc1 was read as SIRT5 block inactive, DENV2 CPE rescue inactive, Xi reactivation inactive, FGF22 binding 43 and FN deposit inh inactive.
`COc1ccc(-c2cnc3c(c2)C(=O)N([C@H](C)CO)C[C@H](C)[C@H](CN(C)C(=O)CN(C)C)O3)cc1` gave SIRT5 block inactive, DENV2 CPE rescue inactive, Xi reactivation inactive, FGF22 binding inactive, FN deposit inh inactive and ARNT TACC3 PPI inactive.
